mIAP block – inhibitors of mouse IAP, primary screen, biochemical, luminescence, uHTS; purified mouse IAP, CDP-Star luminescence, 30 min; AID 2806, 2010; inhibition, % at 10 µM; hit rate 0.2% among 330,000; intestinal alkaline phosphatase [Mus musculus];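 active = inhibition of at least 40% at 10 µM in the primary screen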;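 note: plate controls were DMSO with enzyme for no effect and no enzyme wells for full effect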
hIAP act – human IAP activators, primary screen, biochemical, luminescence, uHTS; Intestinal-type alkaline phosphatase (Homo sapiens), P09923; purified human IAP, CDP-Star luminescence, 30 min; hits give high values; 1 = vehicle-only enzyme, 0 = enzyme-free background; activation factor at 10 µM; hit rate 0.16% among 330,000; AID 2524, 2010;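 active = activation factor of the enzyme at least 2-fold when tested at 20 µM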
Target sequence (P09923 whole entry, looked up): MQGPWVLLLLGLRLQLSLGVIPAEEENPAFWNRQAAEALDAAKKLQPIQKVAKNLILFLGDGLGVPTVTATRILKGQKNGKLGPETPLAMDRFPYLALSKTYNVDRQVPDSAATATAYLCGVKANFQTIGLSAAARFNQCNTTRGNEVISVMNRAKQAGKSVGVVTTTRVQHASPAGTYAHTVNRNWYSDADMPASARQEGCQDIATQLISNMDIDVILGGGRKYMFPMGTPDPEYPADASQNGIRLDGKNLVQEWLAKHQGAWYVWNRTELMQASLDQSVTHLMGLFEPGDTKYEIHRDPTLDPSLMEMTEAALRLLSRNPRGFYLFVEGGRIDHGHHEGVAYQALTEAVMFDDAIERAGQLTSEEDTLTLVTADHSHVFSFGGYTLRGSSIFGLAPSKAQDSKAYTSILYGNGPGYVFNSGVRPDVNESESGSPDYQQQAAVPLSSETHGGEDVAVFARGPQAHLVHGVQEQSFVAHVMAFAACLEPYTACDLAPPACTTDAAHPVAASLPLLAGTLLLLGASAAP
hIAP block – human IAP inhibitors, primary screen, biochemical, luminescence, uHTS; AID 2544, 2010; Intestinal-type alkaline phosphatase (Homo sapiens), P09923; inhibition, % at 10 µM; hit rate 0.12% among 330,000; purified IAP, CDP-Star luminescence, 30 min;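 active = inhibition reaching a set limit with compound at 10 µM in the primary screen, cut at about 35% in these data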;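 note: plate controls were DMSO wells with enzyme for no effect and no-enzyme buffer wells for full effect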
bIAP act – bovine intestinal alkaline phosphatase activators, primary screen, biochemical, bovine IAP, CDP-star luminescence; alkaline phosphatase, intestinal [Bos taurus]; purified bovine IAP, 30 min; hits give high values; fold of DMSO-control signal, blank-subtracted; activation factor at 20 µM; hit rate 0.17% among 200,000; AID 1016, 2008;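 active = activation factor of 2 or more at 20 µM, a signal rise over negative controls twice the positive control's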
bIAP inhibitor – bovine intestinal alkaline phosphatase inhibitors, primary screen, selectivity assay for TNAP inhibitor project, biochemical, bovine IAP, CDP-star luminescence; alkaline phosphatase, intestinal [Bos taurus]; purified bovine IAP, 30 min; inhibition, % at 20 µM; AID 1019, 2008; 190,000 tested, under 10 active;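 active = over 50% inhibition of intestinal alkaline phosphatase at 20 µM in the single-dose screen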
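Assay system – bovine IAP enzyme · Quantity – bovine IAP at 1/65,000,000 final dilution · Detection – CDP-star luminescence signal · Times – 30 min reaction at room temperature · Also added – CDP-star substrate at 30 µM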
mIAP activ – activators of mouse IAP, primary screen, biochemical, luminescence, uHTS | hit rate 0.24% among 330,000 | intestinal alkaline phosphatase [Mus musculus] | muIAP, CDP-Star luminescence, 30 min; hits give high values; 1 = vehicle-only enzyme signal, 0 = enzyme-free wells | activation factor at 10 µM;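 active = activation factor of at least 2 at 20 µM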
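System: Mouse IAP enzyme | Also added: CDP-Star substrate | Dosing: Compounds dispensed in DMSO | Schedule: 30 min enzyme-substrate-compound incubation at room temperature | Technique: Chemiluminescence readout | Control set: DMSO-only wells and no-enzyme negative control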
An asterisk follows results filed as active; i = inactive; / = no result given. Hits are enriched below; roughly 0.79% of the tested compounds scored in any of these assays.

SMILES | mIAP block | hIAP act | hIAP block | bIAP act | bIAP inhibitor | mIAP activ
O=C(CCCCCN1C(=O)c2ccccc2C1=O)Nc1ccc(C(=O)O)cc1 | -6 | 1 | -4 | / | / | 1.1
CCC(C(=O)NCCCN1CCOCC1)n1c2ccccc2c2nc(=O)cc(C)n21 (stereo unspecified) | 6 | 0.83 | 17 | / | / | 0.94
Cc1ccc(NC(=O)C(Cc2ccccc2)NC(=O)OCc2ccccc2)cc1C (stereo unspecified) | -111 | 1.1 | -7 | 1 | -3 | 2.1*
CCOc1cc(/C=C2/SC(=S)N(Cc3ccccc3)C2=O)ccc1O | 28 | 1.1 | -10 | / | / | 0.72
CC(NC(=O)NC1CCCCC1)C(c1cccs1)N1CCOCC1 (stereo unspecified) | -6 | 0.87 | 13 | 0.9 | 12 | 1.1
Cc1oc(-c2cc(Cl)cc(Cl)c2)cc1C(=O)NCCc1ccccc1 | -263 | 1.1 | -11 | 0.9 | 6 | 3.6*
Brc1ccc2[nH]c3c(NCc4ccccn4)ncnc3c2c1 | -22 | 1.2 | -23 | / | / | 1.2
CCC(C(=O)NC1CCCC1)N(Cc1cccs1)C(=O)Cn1nnc(-c2ccc(OC)c(OC)c2)n1 (stereo unspecified) | -109 | 1.3 | -29 | 0.9 | 6 | 2.1*
O=C(Nc1ccccc1)Nc1cccc(Cl)c1Cl | -192 | 1 | -3 | 0.9 | 13 | 2.9*
CC(C)n1c(-c2ccc(N(C)C)cc2)nc2ccccc21 | 8 | 1.6 | -65 | 3.4* | -242 | 0.93
NS(=O)(=O)c1ccc(-n2nncc2-c2ccco2)cc1 | 4 | 1.1 | -14 | / | / | 0.96
CCOC(=O)c1ccc2c(c1)C1C=CCC1C(C(=O)O)N2 (stereo unspecified) | 55* | 1 | -3 | 0.8 | 18 | 0.45
COC(CNC(=O)CN1CCN(Cc2ccc(F)cc2Cl)C1=O)OC | -3 | 0.97 | 3 | / | / | 1
Cc1ccc(/C=c2\sc3nc(-c4ccccc4Br)nn3c2=O)o1 | 49* | 0.8 | 20 | 1 | 3 | 0.51
Cc1ccc(CNc2ncc(-c3ccc4c(c3)OCO4)n2C)cc1 | 6 | 1.2 | -19 | 1.8 | -83 | 0.94
Cc1ccc2c(c1)NC(=O)C(CC(=O)Nc1ccc(Br)c(C)c1)O2 (stereo unspecified) | -10 | 0.96 | 4 | / | / | 1.1
CCOC(=O)N1CCN(C(=O)COC(=O)c2ccccc2NCCO)CC1 | -1 | 1 | -2 | / | / | 1
NC(=O)[C@@H]1CCCN1C(=O)c1ccc2nc(Cc3cccc(Cl)c3)oc2c1 | 7 | 1.1 | -10 | / | / | 0.93
Cc1ccc(NC(=O)C2CCN(S(=O)(=O)c3ccc(N4CCCC4=O)cc3)CC2)cc1Cl | -163 | 1.8 | -81 | / | / | 2.6*
Cc1ccc(NC2=NC3(CCCC3)N=C(N)N2)c(C)c1 | -3 | 1.1 | -7 | 1.1 | -10 | 1
CC(C)c1ccc(NC(=S)NCc2ccc3c(c2)OCO3)cc1 | -152 | 1.1 | -8 | 0.9 | 7 | 2.5*
C[C@H]1CN([C@@H](C)CO)C(=O)c2cc(NC(=O)C3CCCCC3)ccc2O[C@H]1CN(C)Cc1ccc(-c2ccccc2)cc1 | -11 | 1 | -2 | / | / | 1.1
O=C(Nc1ccc(Cl)c(Cl)c1)Nc1nc(-c2ccccc2)cs1 | -111 | 1.1 | -7 | 1.1 | -5 | 2.1*
CC(C)NC(=O)N(C)C[C@H]1Oc2ccc(NC(=O)Nc3ccc4c(c3)OCO4)cc2C(=O)N([C@H](C)CO)C[C@@H]1C | -25 | 1.2 | -18 | / | / | 1.3
CN(C)/C=C/c1oc2ccc(O)cc2c1[N+](=O)[O-] | 26 | 0.54 | 46* | 0.8 | 17 | 0.74
SMILES | mIAP block | hIAP act | hIAP block | bIAP act | bIAP inhibitor | mIAP activ
CC(=O)c1cccc(NC(=S)NCc2ccccc2)c1 | -2 | 1.1 | -5 | / | / | 1
COc1ccc(C(C(=O)NC2CCCC2)N(Cc2cccs2)C(=O)c2ccn[nH]2)cc1OC (stereo unspecified) | -29 | 1.4 | -41 | 2.3* | -131 | 1.3
CCc1ccc(NC(=O)C2CCN(S(=O)(=O)c3ccc4c(c3)CC(C)N4C(C)=O)CC2)cc1 (stereo unspecified) | -113 | 0.92 | 8 | / | / | 2.1*
C[C@H](CO)N1C[C@H](C)[C@@H](CN(C)C(=O)Nc2ccccc2)Oc2ccc(NC(=O)Nc3ccc(C(F)(F)F)cc3)cc2C1=O | -90 | 0.9 | 10 | / | / | 1.9
COc1ccccc1[C@H]1C(c2cccc(C)c2)=NN(c2ccccc2)[C@@H]1CO | -75 | / | / | / | / | 1.6
COc1cccc(NC(=S)NC(=O)/C=C/c2ccco2)c1 | 20 | 1 | 0 | / | / | 0.8
Cc1cccc(NC(=S)NCC(C)CSc2ccc(Cl)cc2)c1 (stereo unspecified) | -225 | 1.4 | -38 | 0.7 | 35 | 3.2*
CCN(CC)CCNc1ncnc2c1[nH]c1ccc(OC)cc12 | -11 | 1.1 | -12 | / | / | 1.1
COc1cccc(CNC(=O)CSc2ccc(-c3cccs3)nn2)c1 | 6 | 1.2 | -17 | 1 | 1 | 0.94
O=C(COc1ccc(Cl)cc1)Nc1ncc([N+](=O)[O-])s1 | / | / | / | 1.1 | -11 | /
COc1cccc(NC(=O)Nc2ccc(Cc3ccncc3)cc2)c1 | -357 | 1.3 | -31 | 1 | 4 | 4.6*
COC(=O)N/N=C/c1c(C)nn(-c2cccc(Cl)c2)c1Cl | 4 | 0.9 | 10 | 3* | -201 | 0.96
Cc1cccc(C(=O)Nc2ccc(S(=O)(=O)N3CCOCC3)cc2C)c1 | -3 | 1.2 | -20 | / | / | 1
COc1ccc2c(c1)c(=O)cc(C)n2CC(=O)NCc1ccco1 | -1 | 1.1 | -9 | 5.3* | -430 | 1
CC(=O)c1c(C)oc2ccc(NS(=O)(=O)c3ccc(O)c(C(=O)O)c3)cc12 | 13 | 1 | -5 | 0.9 | 6 | 0.87
O=C(Nn1c(-c2ccccc2)nc2ccccc2c1=O)C1CCC1 | -2 | 0.95 | 5 | 0.9 | 6 | 1
Cc1ccc(C(C)C)c(OCCNCc2ccccc2)c1 | 12 | 0.91 | 9 | / | / | 0.88
Cc1cc(Cl)ccc1NC(=S)NCc1ccccc1Cl | -162 | 1.1 | -10 | 0.9 | 8 | 2.6*
Cc1csc2c(N3CCN(C(=O)NC(C)(C)C)CC3)ncnc12 | 1 | 0.97 | 2 | / | / | 0.99
CCOc1ccccc1NC(=O)NCCc1c[nH]c2ccccc12 | -21 | 1.2 | -20 | / | / | 1.2

Bioassay records: PubChem, Sanford-Burnham Center for Chemical Genomics
